STAT3 act: increases IL-6 driven STAT3 reporter signal | U3A cells, IL-6 STAT3-luciferase reporter, luminescence; 100% = signal with IL-6 EC80 alone | AID 871 | 190,000 compounds, 0.91% hits | activation (% of control), % at 5.6 µM;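 active means activation above the screen-wide mean of compound activation plus 3 SD, cut at about 130% in these data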
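Material: STAT3-luciferase reporter U3A cells. Controls: IL-6-treated wells, 100% activation. Read-out: % activation versus median of IL-6-stimulated wells. Probe or stimulus: IL-6 stimulus at 33 ng/mL final. Timing: compound 1 h, then IL-6 6 h at 37 °C. Signal: reporter luminescence signal.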
STAT1 activator: increases IFN-gamma driven STAT1 reporter signal; activation (% of control), % at 5.5 µM; AID 932; NIH 3T3 STAT1-luciferase reporter, luminescence; 100% = IFN-gamma alone, no compound; 200,000 compounds, 2.6% hits;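 active means activation above the screen-wide mean activation plus 3 SD, cut at about 130% in these data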
APP 5'UTR act: activates APP 5'UTR luciferase reporter | 190,000 compounds, 1% hits | SH-SY5Y APP 5'UTR luciferase reporter, luminescence; zero percent = DMSO vehicle wells | activation, % at 2 µM | AID 1276;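 active means activation above a set limit, based on mean plus 3 SD of controls, cut at about 140% in these data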
STAT3 blocker: STAT3 signaling inhibition; U3A cells, IL-6 STAT3-luciferase reporter, luminescence; host cell line lacks STAT1; inhibition, % at 5.5 µM; 190,000 compounds, 0.89% hits;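 active means inhibition above the mean inhibition across all screened compounds plus 3 SD, cut at about 44% in these data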
STAT1 blocker: inhibitors of IFN-gamma induced STAT1 signaling; 200,000 compounds, 0.35% hits; inhibition, % at 5.5 µM; NIH 3T3 STAT1-luciferase reporter, luminescence; AID 920;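 active means inhibition above a set limit, the mean inhibition across all tested compounds plus 3 SD, cut at about 34% in these data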
NF-kB neuron act: compounds increasing NF-kB expression in human neuronal cells. NF-kB reporter expression; hits give high values. fold change at 12.5 µM. 190,000 compounds, 1.6% hits; in the data active means fold change above about 3.3
STAT1 activ conf: STAT1 activation, confirmation assay; shares compounds with STAT1 activator; NIH 3T3 STAT1-luciferase reporter, IFN-gamma potentiation, luminescence; 100% = IFN-gamma EC80 alone, no compound; activation (% of control), % at 5.7 µM; 1,200 compounds, 97% hits; AID 1262;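 active means activation above a set limit carried over from the earlier primary STAT1 screen, cut at about 140% in these data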
NFkB act: activates NF-kappaB, counter-screen to STAT1 activators | shares compounds with STAT1 activator | HEK293T NF-kB luciferase reporter, TNF-alpha stimulated, luminescence; 100% = TNF-alpha with vehicle only | activation (% of control), % at 5.7 µM | 1,200 compounds, 43% hits;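 active means activation above the mean of solvent-only control wells plus 3 SD, set per campaign, cut at about 130% in these data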;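 further: TNF-alpha given at a submaximal dose yielding about 80% of full reporter signal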
STAT3 act STAT1c: activates human STAT3, counter-screen to STAT1 activators. shares compounds with STAT1 activator. activation (% of control), % at 5.7 µM. U3A cells STAT3-luciferase reporter, IL-6, luminescence; cells lack STAT1; 100 = IL-6 alone, no compound effect. 1,200 compounds, 46% hits;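 active means activation above the solvent-only control well mean plus 3 SD, set per plate batch, cut at about 110% in these data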;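 further: higher means more STAT3 reporter activation so hits are non-selective activators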
Large screens that a line does not name were inactive (follow-up assays come after a bar, where shown). Shown are actives, neighbours in structure and some others; about 5.1% of the full set was active somewhere.

N/C(=N\OC(=O)c1ccc2c(c1)OCO2)c1cccc([N+](=O)[O-])c1	STAT1 activator 153 | STAT1 activ conf 198 | NFkB act inactive | STAT3 act STAT1c 118
CCOc1ccc(/C=N/NC(=O)Nc2ccccc2)cc1	STAT1 activator 161 | STAT1 activ conf 208 | NFkB act 140 | STAT3 act STAT1c 121
Cc1ccc(S(=O)(=O)NC(N)=NCCc2ccc(Cl)cc2)cc1C	none
N#CCc1ccc(NC(=O)/C=C/c2ccc([N+](=O)[O-])o2)cc1	STAT1 activator 312 | STAT1 activ conf 130 | NFkB act 155 | STAT3 act STAT1c inactive
Nc1c2c(=O)oc(-c3ccccc3)cc2nn1-c1ccccc1	STAT1 activator 177, APP 5'UTR act 150, NF-kB neuron act 3.3 | STAT1 activ conf 203 | NFkB act inactive | STAT3 act STAT1c inactive
Cn1c(=NC(=O)CCl)sc2ccccc21	none
Cc1nn(C(=O)c2cccs2)c(N)c1-c1ccccc1	STAT1 activator 162, NF-kB neuron act 3.4 | STAT1 activ conf 183 | NFkB act 137 | STAT3 act STAT1c inactive
CC(=O)Oc1ccc(/C=N/NC(=S)Nc2ccccc2)cc1	STAT1 activator 160, NF-kB neuron act 5.3 | STAT1 activ conf 209 | NFkB act inactive | STAT3 act STAT1c inactive
c1ccc2c(c1)CCN(c1nc3ccccc3n3cnnc13)C2	none
CC1CCC2C(=O)N(c3ccc(C(=O)NCc4ccccc4)cc3)C(=O)C2C1 (stereo not drawn)	none
O=C(COC(=O)Cc1ccc(-c2ccccc2)cc1)NCc1ccccc1	none
c1cc(-c2cccs2)nc(-c2cccs2)c1	none
COC(=O)c1ccc(C(=O)OC)c(NC(=O)COC(=O)C2CC2C)c1 (stereo not drawn)	none
O=c1c2nnn(-c3ccc(Br)cc3)c2ncn1Cc1ccccn1	none
Cc1ccc(C(=O)Nc2ccc(SC(F)F)cc2)s1	STAT1 activator 173 | STAT1 activ conf 205 | NFkB act 141 | STAT3 act STAT1c inactive
COc1ccc(C(=O)OCC(=O)c2ccc(C3CCCCC3)cc2)cc1	none
COc1ccc2oc(=N)c(C(=O)Nc3ccccc3)cc2c1	STAT1 activator 162, NF-kB neuron act 5.2 | STAT1 activ conf 196 | NFkB act 138 | STAT3 act STAT1c 136
Cc1occc1C(=O)Nc1cccc2ccccc12	STAT1 activator 172, APP 5'UTR act 135, NF-kB neuron act 7.7 | STAT1 activ conf 219 | NFkB act 137 | STAT3 act STAT1c inactive
Cc1cc(C(=O)CN2CCC(C)CC2)c(C)n1-c1ccc(F)cc1	STAT1 activator 157, APP 5'UTR act 136 | STAT1 activ conf 164 | NFkB act inactive | STAT3 act STAT1c 118
Fc1ccc(C2CCCN2Cc2nc(Cc3ccccc3)no2)cc1 (stereo not drawn)	none
COc1ccc(NC(=O)c2nc3ccccc3s2)cc1	STAT1 activator 161, APP 5'UTR act 208, NF-kB neuron act 7.5 | STAT1 activ conf 232 | NFkB act inactive | STAT3 act STAT1c inactive
COCc1cc(CN2CCN(C)CC2)c(O)c2ncccc12	none
CC1=NN(C(=O)Cn2nc([N+](=O)[O-])c(Br)c2C)C(O)(C(F)(F)F)C1 (stereo not drawn)	none
Cc1ccc2nc(-c3ccc(NC(=O)c4ccco4)cc3)[nH]c2c1	STAT1 activator 160 | STAT1 activ conf 187 | NFkB act 136 | STAT3 act STAT1c inactive
O=c1[nH]c(CSc2nc3ccccc3[nH]2)nc2c1cnn2-c1ccccc1	none
O=C(Nc1ncc(Cc2ccccc2)s1)c1cccs1	STAT1 activator 154, APP 5'UTR act 194, NF-kB neuron act 8.4 | STAT1 activ conf 276 | NFkB act 142 | STAT3 act STAT1c 122
CC1CC1C(=O)Nc1ccc(-c2ccccc2)cc1 (stereo not drawn)	STAT1 activator 155, NF-kB neuron act 3.3 | STAT1 activ conf 162 | NFkB act inactive | STAT3 act STAT1c inactive
CCCCOC(=O)Nc1nc2ccccc2s1	STAT1 activator 153, NF-kB neuron act 5.4 | STAT1 activ conf 213 | NFkB act inactive | STAT3 act STAT1c inactive
Cc1[nH]n(-c2ccccc2)c(=O)c1C=NCc1ccco1	STAT1 activator 157, NF-kB neuron act 3.8 | STAT1 activ conf 186 | NFkB act inactive | STAT3 act STAT1c 118
COc1ccc2cc(-c3csc(-c4cccnc4)n3)ccc2c1	none
C/C(=N/NC(=O)c1ccoc1C)c1cccc(NC(=O)C2CC2)c1	STAT1 activator 159 | STAT1 activ conf inactive | NFkB act inactive | STAT3 act STAT1c inactive
COC(=O)c1sccc1NC(=O)Nc1cccc(C(C)=O)c1	none
Cc1ccccc1NC(=O)N1CCN(S(=O)(=O)c2ccccc2)CC1	none
Nc1cc(C(=O)O)c(Oc2ccc(Cl)cc2Cl)cc1C(=O)O	none
CCCc1ccc(OCc2nc(-c3ccc(NC(=O)c4cccs4)cc3)no2)cc1	none
c1ccc(-c2csc(Nc3ncccn3)n2)cc1	STAT1 activator 157, APP 5'UTR act 163 | STAT1 activ conf 240 | NFkB act inactive | STAT3 act STAT1c inactive
CCc1ccc(N(C(=O)Cn2nnc(-c3ccccc3)n2)C(C(=O)NC2CCCCC2)c2ccccn2)cc1 (stereo not drawn)	none
O=C(Cn1c(=O)c(=O)n(Cc2ccccc2)c2ccc(Cl)cc21)Nc1cccc(F)c1	none
Cc1cc(NCCN2CCOCC2)n2ncc(-c3ccccc3)c2n1	STAT1 activator 165 | STAT1 activ conf 219 | NFkB act 146 | STAT3 act STAT1c 152
COc1cc(C(=O)NNC(=S)NCc2ccco2)cc(OC)c1OC	none
O=C(Nc1ccc(-c2nc3ncccc3o2)cc1)c1ccco1	STAT1 activator 160 | STAT1 activ conf 173 | NFkB act inactive | STAT3 act STAT1c inactive
Cc1ccc(CNC(=O)CCC2CCCN(Cc3c(C)nn(C(C)C)c3C)C2)o1 (stereo not drawn)	none
CCOC(=O)/C(C#N)=C/c1cc(C)n(-c2ccccc2)c1C	STAT1 activator 165, APP 5'UTR act 153 | STAT1 activ conf 255 | NFkB act inactive | STAT3 act STAT1c inactive
CCOC(=O)c1sc(N/N=C/c2ccccc2)nc1C	STAT1 activator 152 | STAT1 activ conf 183 | NFkB act 134 | STAT3 act STAT1c inactive
COc1ccc(Nc2oc(-c3ccc(Cl)cc3)nc2C#N)cc1	STAT1 activator 174, NF-kB neuron act 3.3 | STAT1 activ conf 208 | NFkB act 135 | STAT3 act STAT1c 124
O=C(CN(Cc1ccccc1)S(=O)(=O)c1ccccc1)N/N=C/c1ccccc1C(=O)O	none

Compound activity deposited in PubChem by several laboratories.
